Laboratory results taken from ChEMBL document CHEMBL1133009, “Permanently charged chiral 1,4-dihydropyridines: molecular probes of L-type calcium channels. Synthesis and pharmacological characterization of methyl(omega-trimethylalkylammonium) 1,4-dihydro-2,6-dimethyl-4-(3-nitrophenyl)-3,5-pyridinedicarboxylate iodide, calcium channel antagonists” (J Med Chem, 2000).

What was measured:
[1] = system: GH4-C1; assay: Pseudo Hill coefficient for the inhibition of Barium currents in GH4C1 cells was determined.; assay type: cell-based; conditions: Rattus norvegicus
Summary of the method: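 Whole-cell voltage clamp of GH4C1 rat pituitary cells cultured 2-6 days, bathed in normal Tyrode's (pH 7.4). Held at -40 mV to inactivate T-type channels. Each DHP concentration (0.03-10 µM, increasing order) equilibrated 30 s, then a 200 or 50 ms pulse to +10 mV. Currents normalized to capacitance (pA/pF); IC50 and Hill slope fitted by Hill equation; 6-7 cells.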

[2] = target: T1, Voltage-gated L-type calcium channel (Rattus norvegicus, UniProt P22002+Q02485+P27732); assay: Pseudo Hill coefficient for inhibition of [3H](+)-PN200-110 binding to GH4C1 cells under depolarized conditions (50 mM K+).; assay type: cell-based; conditions: gh4-c1
Summary of the method: (§1)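 Intact GH4C1 cells attached to the culture dish, competition against [3H]-(+)-PN200-110 in depolarizing Hank's buffer (50 mM K+, pH 7.4). IC50 and slope from Hill equation fit; KI = IC50/(1+[L]/KD); n = 4-6 experiments, mean ± SEM.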

[3] = target: T1, Voltage-gated L-type calcium channel; assay: Pseudo Hill coefficient for inhibition of [3H](+)-PN200-110 binding to GH4C1 cells; assay type: cell-based; conditions: gh4-c1
Summary of the method: (§2)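 Competition against [3H]-(+)-PN200-110 in GH4C1 membranes, protein by Bradford. IC50 and pseudo Hill slope from Hill equation fit of specific DPM bound; KI = IC50/(1+[L]/KD); n = 4-6 experiments.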

[4] = Compound was tested for its inhibition of Barium currents in GH4C1 cells.; assay type: functional, cell-based, Rattus norvegicus; conditions: gh4-c1
[5] = target: T1, Voltage-gated L-type calcium channel; assay: Inhibition of [3H](+)-PN200-110 binding to calcium channels of GH4C1 cells.; assay type: cell-based; conditions: gh4-c1; summary of the method: as §2
[6] = target: T1, Voltage-gated L-type calcium channel; assay: Inhibition of [3H](+)-PN200-110 binding to calcium channels of rat cerebral cortex membrane.; assay type: tissue-based
Summary of the method: (§3)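 Rat cerebral cortex membranes, protein by Bradford, competition with [3H]-(+)-PN200-110. IC50 and pseudo Hill slope from Hill equation fit of specific DPM bound; KI = IC50/(1+[L]/KD); n = 4-6 experiments.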

[7] = target: T2, Voltage-dependent L-type calcium channel subunit alpha-1C (Rattus norvegicus, UniProt P22002); assay: Inhibition of [3H](+)-PN200-110 binding to calcium channels of rat heart membranes.; assay type: cell membranes, Membrane
Summary of the method: (§4)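 Using rat heart membranes (protein by Bradford), displacement of [3H]-(+)-PN200-110. IC50 and pseudo Hill slope from Hill equation fit; KI = IC50/(1+[L]/KD); n = 4-6 experiments.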

[8] = target: T1, Voltage-gated L-type calcium channel; assay: Inhibition of [3H](+)-PN200-110 binding to calcium channels of GH4C1 cells under depolarized conditions (50 mM K+).; assay type: cell-based; conditions: gh4-c1; summary of the method: as §1
[9] = target: T1, Voltage-gated L-type calcium channel; assay: Pseudo Hill coefficient for inhibition of [3H](+)-PN200-110 binding to calcium channels of rat cerebral cortex membrane; assay type: tissue-based; summary of the method: as §3
[10] = target: T2, Voltage-dependent L-type calcium channel subunit alpha-1C; assay: Pseudo Hill coefficient for inhibition of [3H](+)-PN200-110 binding to calcium channels of rat heart membranes; assay type: cell membranes, Membrane; summary of the method: as §4
[11] = target: T1, Voltage-gated L-type calcium channel; assay: Inhibition of [3H](+)-PN200-110 binding to calcium channels of rat GH4C1 cells.; assay type: cell-based; conditions: gh4-c1; summary of the method: as §2

T2 sequence (P22002 whole entry): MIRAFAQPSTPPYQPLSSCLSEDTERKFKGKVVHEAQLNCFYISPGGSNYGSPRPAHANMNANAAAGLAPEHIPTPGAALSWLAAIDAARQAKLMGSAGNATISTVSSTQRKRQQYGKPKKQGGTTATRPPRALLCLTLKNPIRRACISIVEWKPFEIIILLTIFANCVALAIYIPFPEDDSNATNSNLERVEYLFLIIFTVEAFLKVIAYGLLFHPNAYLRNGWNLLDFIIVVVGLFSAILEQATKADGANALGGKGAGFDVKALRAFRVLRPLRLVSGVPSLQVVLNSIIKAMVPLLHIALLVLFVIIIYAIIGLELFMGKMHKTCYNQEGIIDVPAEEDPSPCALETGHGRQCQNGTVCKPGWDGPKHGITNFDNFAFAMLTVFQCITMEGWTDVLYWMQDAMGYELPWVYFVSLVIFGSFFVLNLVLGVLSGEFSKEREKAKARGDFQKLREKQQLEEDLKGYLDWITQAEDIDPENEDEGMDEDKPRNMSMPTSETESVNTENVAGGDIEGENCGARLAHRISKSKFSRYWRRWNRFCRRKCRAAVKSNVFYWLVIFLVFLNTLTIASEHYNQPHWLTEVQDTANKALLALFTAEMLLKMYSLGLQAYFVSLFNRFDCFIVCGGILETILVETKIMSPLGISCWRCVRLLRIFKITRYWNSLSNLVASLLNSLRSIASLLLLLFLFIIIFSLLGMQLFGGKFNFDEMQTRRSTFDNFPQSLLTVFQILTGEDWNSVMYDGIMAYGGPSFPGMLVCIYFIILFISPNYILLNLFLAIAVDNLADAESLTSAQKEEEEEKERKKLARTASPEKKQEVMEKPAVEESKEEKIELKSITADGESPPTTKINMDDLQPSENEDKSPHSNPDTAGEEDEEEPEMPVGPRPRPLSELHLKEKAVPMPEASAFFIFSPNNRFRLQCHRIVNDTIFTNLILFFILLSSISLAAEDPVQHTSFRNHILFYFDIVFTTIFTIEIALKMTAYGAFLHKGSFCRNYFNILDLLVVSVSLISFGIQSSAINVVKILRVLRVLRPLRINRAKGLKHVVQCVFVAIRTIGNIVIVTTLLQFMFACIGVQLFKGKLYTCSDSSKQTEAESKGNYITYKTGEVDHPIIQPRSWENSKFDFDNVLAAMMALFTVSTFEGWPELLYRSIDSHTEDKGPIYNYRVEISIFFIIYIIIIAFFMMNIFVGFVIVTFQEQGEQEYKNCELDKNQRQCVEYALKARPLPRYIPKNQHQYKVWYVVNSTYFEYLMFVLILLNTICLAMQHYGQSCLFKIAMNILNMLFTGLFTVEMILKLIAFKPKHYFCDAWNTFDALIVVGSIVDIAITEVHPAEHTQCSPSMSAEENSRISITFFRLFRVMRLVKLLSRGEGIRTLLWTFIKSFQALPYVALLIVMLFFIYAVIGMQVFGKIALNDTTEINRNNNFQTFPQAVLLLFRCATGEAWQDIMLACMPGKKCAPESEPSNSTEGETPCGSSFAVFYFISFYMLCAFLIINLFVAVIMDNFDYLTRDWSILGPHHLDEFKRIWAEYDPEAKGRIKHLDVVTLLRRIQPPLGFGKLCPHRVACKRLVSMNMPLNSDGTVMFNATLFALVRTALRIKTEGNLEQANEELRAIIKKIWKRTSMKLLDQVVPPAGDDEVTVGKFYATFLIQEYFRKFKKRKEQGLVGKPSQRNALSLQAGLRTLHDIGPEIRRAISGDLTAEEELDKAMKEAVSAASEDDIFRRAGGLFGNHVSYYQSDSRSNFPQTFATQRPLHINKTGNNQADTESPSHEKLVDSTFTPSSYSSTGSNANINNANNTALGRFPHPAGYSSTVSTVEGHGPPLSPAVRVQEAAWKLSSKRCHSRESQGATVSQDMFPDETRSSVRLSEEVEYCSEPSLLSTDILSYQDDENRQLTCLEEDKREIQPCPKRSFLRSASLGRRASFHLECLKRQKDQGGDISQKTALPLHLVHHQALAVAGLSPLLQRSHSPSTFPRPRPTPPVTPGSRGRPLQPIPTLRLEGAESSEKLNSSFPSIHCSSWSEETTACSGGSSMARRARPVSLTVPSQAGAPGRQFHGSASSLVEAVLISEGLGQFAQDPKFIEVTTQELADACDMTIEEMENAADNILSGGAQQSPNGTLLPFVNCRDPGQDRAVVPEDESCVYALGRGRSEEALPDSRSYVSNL

Row | nH [2] | nH [3] | IC50 [4] | Ki [5] | Ki [6] | Ki [7] | Ki [8] | nH [9] | nH [10] | Ki [11] | SMILES | nH [1]
1 | 0.5 | 0.6 | 271 µM | 48.12 µM | 14.013 µM | 13.7 µM | 3.988 µM | 0.8 | 0.9 | – | COC(=O)C1=C(C)NC(C)=C(C(=O)OCC[N+](C)(C)C)[C@@H]1c1cccc([N+](=O)[O-])c1.[I-] | 0.3
2 | 1.7 | 0.9 | 17.7 µM | 2.111 µM | 1.372 µM | 1.51 µM | 0.2485 µM | 1 | 1 | – | COC(=O)C1=C(C)NC(C)=C(C(=O)OCC[N+](C)(C)C)C1c1cccc([N+](=O)[O-])c1.[I-] (racemic) | 0.7
3 | 1.3 | 1.5 | 1.5 µM | – | 0.0372 µM | 0.0992 µM | 0.0686 µM | 1.4 | 1.1 | 0.0168 µM | COC(=O)C1=C(C)NC(C)=C(C(=O)OCCCCCCCC[N+](C)(C)C)C1c1cccc([N+](=O)[O-])c1.[I-] (racemic) | 0.9
4 | 0.9 | 0.9 | 28.1 µM | – | 1.246 µM | 0.999 µM | 0.651 µM | 0.9 | 1 | 1.94 µM | COC(=O)C1=C(C)NC(C)=C(C(=O)OCC[N+](C)(C)C)[C@H]1c1cccc([N+](=O)[O-])c1.[I-] | 0.4
5 | 1.1 | 1.3 | 1.4 µM | – | 0.0246 µM | 0.008 µM | 0.1292 µM | 1.6 | 1.2 | 0.0114 µM | COC(=O)C1=C(C)NC(C)=C(C(=O)OCCCCCCCC[N+](C)(C)C)[C@H]1c1cccc([N+](=O)[O-])c1.[I-] | 1
6 | 1 | 1.2 | 5.1 µM | – | 0.7178 µM | 0.497 µM | 0.895 µM | 1 | 1.1 | 0.42 µM | COC(=O)C1=C(C)NC(C)=C(C(=O)OCCCCCCCC[N+](C)(C)C)[C@@H]1c1cccc([N+](=O)[O-])c1.[I-] | 0.8
